This note sets out measurements from ChEMBL document CHEMBL4359864, “The synthesis and in vitro biological evaluation of novel fluorinated tetrahydrobenzo[j]phenanthridine-7,12-diones against Mycobacterium tuberculosis” (Eur J Med Chem, 2019).

pIC50: −log10 of the molar value. Converted amounts (≈) assume the structure as drawn.

Series [1] has as its system Enterococcus faecium. The experiment in a line: Antibacterial activity against Enterococcus faecium ATCC 19434 incubated for 24 hrs by resazurin dye based fluorimetric assay. The note with it: ATCC 19434, 24 h. It is filed as functional, organism-based. The gist of the method:
(§1)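 Resazurin microtiter assay: compounds from 10 mM DMSO stock, twofold serial dilutions from 64 µM final in growth medium, in triplicate. Inoculum from frozen glycerol stocks. Exposure 24 h, or 7 days for Mtb H37Ra (7H9 + 0.5% glycerol + 10% OADC). Then 0.01% resazurin was added and plates were incubated at 37°C until pink. Fluorescence read at ex 550/em 590 nm; mean of triplicates.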
For orientation: The colour change of resazurin is a common sign of viable cells or microbes.

Series [2] has as its target T1, UGT (Homo sapiens, UniProt O60656+O75310+O75795+P06133+P0DTE4+P0DTE5+P16662+P19224+P22309+P22310+P35503+P35504+P36537+P54855+Q6UWM9+Q9BY64+Q9HAW7+Q9HAW8+Q9HAW9). The experiment in a line: Microsomal stability in human liver microsomes assessed as UGT-mediated metabolism by measuring compound remaining at 5 uM and measured for 60 mins in presence of UDPGA by UPLC-MS/MS analysis (reference value: 100%). The series is classed as ADME. Conditions: read-out: Stability. The gist of the method:
(§2)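 Compound at 5 µM with 0.5 mg/mL liver microsomes in PBS. Phase I was started with 1 mM NADPH; phase II used 2 mM UDPGA. Diclofenac served as reference. Samples taken at 0, 15, 30 and 60 min were quenched in ice-cold acetonitrile, centrifuged at 4°C and analysed by LC-MS. Mean of at least two replicates ± SD.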
On the technique in general: Liver microsomes are a subcellular fraction often used to study metabolism.

In series [3] the target is T2, CYP450 (Homo sapiens, UniProt P04798+P05177+P05181+P08684+P10632+P10635+P11509+P11712+P13584+P20813+P20815+P20853+P24462+P24903+P33260+P33261+P51589+P78329+P98187+Q02928+Q08477+Q16678+Q16696+Q5TCH4+Q6VVX0+Q7Z449+Q8TAV3+Q96SQ9+Q9HB55). The experiment in a line: Microsomal stability in human liver microsomes assessed as CYP450-mediated metabolism by measuring compound remaining at 5 uM and measured for 30 mins in presence of NADPH by UPLC-MS/MS analysis (reference value: 100%). The note with it: read-out: Stability. It is filed as ADME. The gist of the method:
as §2

In series [4] the target is T2, CYP450. The experiment in a line: Microsomal stability in human liver microsomes assessed as CYP450-mediated metabolism by measuring compound remaining at 5 uM and measured for 15 mins in presence of NADPH by UPLC-MS/MS analysis (reference value: 100%). The note with it: read-out: Stability. The series is classed as ADME. The essentials: as §2
The target of series [5] is T1, UGT. The experiment in a line: Microsomal stability in human liver microsomes assessed as UGT-mediated metabolism by measuring compound remaining at 5 uM and measured for 15 mins in presence of UDPGA by UPLC-MS/MS analysis (reference value: 100%). It is filed as ADME. Conditions: read-out: Stability. The essentials:
as §2

Series [6] deals with T2, CYP450. The experiment in a line: Microsomal stability in human liver microsomes assessed as CYP450-mediated metabolism by measuring compound remaining at 5 uM and measured for 60 mins in presence of NADPH by UPLC-MS/MS analysis (reference value: 100%). It is filed as ADME. Conditions: read-out: Stability. The essentials:
as §2

For series [7], the target named is T1, UGT. The experiment in a line: Microsomal stability in human liver microsomes assessed as UGT-mediated metabolism by measuring compound remaining at 5 uM and measured for 30 mins in presence of UDPGA by UPLC-MS/MS analysis (reference value: 100%). The note with it: read-out: Stability. It is filed as ADME. The essentials:
as §2

In series [8] the test system is Escherichia coli. The experiment in a line: Antibacterial activity against Escherichia coli ATCC 8739 incubated for 24 hrs by resazurin dye based fluorimetric assay. The series is classed as functional, organism-based. The note with it: ATCC 8739, ATCC 8739, 24 h. The gist of the method: as §1
Series [9] can be described thus: Selectivity index, ratio of […] for cytotoxicity against mouse J774A.1 cells. The series is classed as toxicity, cell-based. Conditions: read-out: Selectivity Index.
Series [10] has as its system Staphylococcus aureus. Description: Antibacterial activity against Staphylococcus aureus ATCC 6538 incubated for 24 hrs by resazurin dye based fluorimetric assay. The series is classed as functional, organism-based. Conditions: ATCC 6538, 24 h. The gist of the method: as §1
Series [11] deals with UGT. Description: Microsomal stability in mouse liver microsomes assessed as UGT-mediated metabolism by measuring compound remaining at 5 uM and measured for 60 mins in presence of UDPGA by UPLC-MS/MS analysis (reference value: 100%). The series is classed as ADME. The note with it: read-out: Stability. The essentials: as §2
A short description of series [12]: Cytotoxicity against mouse J774A.1 cells assessed as reduction in cell viability incubated for 24 hrs by neutral red uptake assay. The series is classed as cell-based, J774.A1. The gist of the method:
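J774A.1 cells in DMEM + 10% iFCS, 37°C, 5% CO2, seeded at 40.000 cells/well and left overnight. Twofold dilutions from 128 µM final; 24 h exposure. Neutral red uptake for 3 h, dye extracted with 1:1 ethanol/acetic acid, OD read at 530 nm (reference 620 nm). CC50 = 50% reduction in uptake; mean of triplicates.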

Series [13] relates to CYP450. The experiment in a line: Microsomal stability in mouse liver microsomes assessed as CYP450-mediated metabolism by measuring compound remaining at 5 uM and measured for 60 mins in presence of NADPH by UPLC-MS/MS analysis (reference value: 100%). The series is classed as ADME. The note with it: read-out: Stability. The essentials:
as §2

Series [14] deals with Streptococcus pneumoniae. The experiment in a line: Antibacterial activity against Streptococcus pneumoniae ATCC BAA-334 incubated for 24 hrs by resazurin dye based fluorimetric assay. It is filed as functional, organism-based. The note with it: ATCC BAA-334, 24 h. The essentials: as §1
Series [15] relates to UGT. Description: Microsomal stability in mouse liver microsomes assessed as UGT-mediated metabolism by measuring compound remaining at 5 uM and measured for 15 mins in presence of UDPGA by UPLC-MS/MS analysis (reference value: 100%). It is filed as ADME. The note with it: read-out: Stability. The gist of the method: as §2
Series [16] concerns CYP450. The experiment in a line: Microsomal stability in mouse liver microsomes assessed as CYP450-mediated metabolism by measuring compound remaining at 5 uM and measured for 30 mins in presence of NADPH by UPLC-MS/MS analysis (reference value: 100%). It is filed as ADME. The note with it: read-out: Stability. The gist of the method:
as §2

Series [17] deals with Mycobacterium tuberculosis. Description: Antimycobacterial activity against Mycobacterium tuberculosis H37Ra lux incubated for 7 days by luminometric assay. The series is classed as functional, organism-based. The note with it: 168 h. The gist of the method: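 Twofold serial dilutions in 7H9/OADC/glycerol, in triplicate, inoculated with a suspension of 10.000 RLU per mL. After 7 days, n-decanal (1% v/v in ethanol) was added and luminescence read. IC50 and MIC (90% growth reduction) were derived from the mean of triplicates.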

For series [18], the system named is Mycobacterium tuberculosis. The experiment in a line: Antibacterial activity against Mycobacterium tuberculosis H37Ra ATCC 25177 incubated for 7 days by resazurin dye based fluorimetric assay. The series is classed as functional, organism-based. Conditions: H37Ra ATCC 25177, 168 h. The gist of the method: as §1
In series [19] the test system is Pseudomonas aeruginosa. The experiment in a line: Antibacterial activity against Pseudomonas aeruginosa ATCC 9027 incubated for 24 hrs by resazurin dye based fluorimetric assay. It is filed as functional, organism-based. Conditions: ATCC 9027, 24 h. The gist of the method: as §1
For series [20], the system named is CYP450. Description: Microsomal stability in mouse liver microsomes assessed as CYP450-mediated metabolism by measuring compound remaining at 5 uM and measured for 15 mins in presence of NADPH by UPLC-MS/MS analysis (reference value: 100%). The series is classed as ADME. The note with it: read-out: Stability. The gist of the method:
as §2

Series [21] has as its system Klebsiella pneumoniae. Description: Antibacterial activity against Klebsiella pneumoniae ATCC 13883 incubated for 24 hrs by resazurin dye based fluorimetric assay. It is filed as functional, organism-based. Conditions: ATCC 13883, 24 h. The essentials:
as §1

A short description of series [22]: Antimycobacterial activity against Mycobacterium avium subsp. avium ATCC 25291 by resazurin dye based fluorimetric assay. It is filed as functional. The gist of the method: (§3)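 Resazurin microtiter method as for the bacterial panel. Mycobacteria grown in 7H9 with 10% OADC and 0.5% glycerol; for BCG, 0.05% Tween 80 replaced the glycerol. Cultures were sonicated and needle-passed to single cells. Incubation at 37°C, or 32°C for M. marinum. Fluorescence read at ex 550/em 590 nm; mean of triplicates.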

In series [23] the test system is Mycobacterium marinum. The experiment in a line: Antimycobacterial activity against Mycobacterium marinum NCTC 2275 by resazurin dye based fluorimetric assay. The series is classed as functional, organism-based. The essentials:
as §3

Series [24] concerns UGT. Description: Microsomal stability in mouse liver microsomes assessed as UGT-mediated metabolism by measuring compound remaining at 5 uM and measured for 30 mins in presence of UDPGA by UPLC-MS/MS analysis (reference value: 100%). It is filed as ADME. Conditions: read-out: Stability. The essentials: as §2

With `CN[C@H](CC(C)C)C(=O)N[C@H]1C(=O)N[C@@H](CC(N)=O)C(=O)N[C@H]2C(=O)N[C@H]3C(=O)N[C@H](C(=O)N[C@H](C(=O)O)c4cc(O)cc(O)c4-c4cc3ccc4O)[C@H](O)c3ccc(c(Cl)c3)Oc3cc2cc(c3O[C@@H]2O[C@H](CO)[C@@H](O)[C@H](O)[C@H]2O[C@H]2C[C@](C)(N)[C@H](O)[C@H](C)O2)Oc2ccc(cc2Cl)[C@H]1O` [VANCOMYCIN], in [1], the pIC50 (in general, the negative decadic logarithm of the IC50, by convention in mol/L) was below 6.30.

For the molecule `O=C(O)Cc1ccccc1Nc1c(Cl)cccc1Cl` [DICLOFENAC], the values for the remaining at 1 h, 5 µM in [2] and in series [6] were 13% and 5%, respectively. Further, the remaining at 0.5 h, 5 µM came out at 23% in series [3] and 16% in [7]. The remaining at 0.25 h, 5 µM amounted to 45% in series [4] and 22% in series [5].

With `O=C1C2=C(C(=O)c3c1cnc1cc(C(F)(F)F)ccc31)C1CCC2C1` (centres undefined), the pIC50 in series [8] was below 4.19; in series [10], below 4.19; in series [14], 4.19 to 4.49; in series [1] it was below 4.19; in series [17] it was 5.52; in series [18] it was 5.40 to 5.70. Also, the pIC50 in series [19] was below 4.19; in [21], below 4.19; in series [22], 5.49; in [23], 5.05. In addition, the remaining at 1 h, 5 µM was found to be 63% in [2], 51% in series [11], 100% in [13] and 100% in series [6]. Further, in series [9], the selectivity ratio worked out at 15.4. For the same molecule, the remaining at 0.5 h, 5 µM was determined as 100% in series [3], 100% in series [16], 70% in series [24] and 63% in series [7]. The remaining at 0.25 h, 5 µM is 100% in series [4], 71% in series [5], 62% in [15] and 100% in series [20]. Moreover, in series [12], the 50% cytotoxic concentration (CC50) (as a rule, the concentration giving 50% cytotoxicity) at 24 h is 122 µM. Also, the MIC90 – broadly, the lowest concentration that inhibits either 90% of growth or 90% of the strains tested, depending on the study – in series [17] was 7.95 µM (≈ 2.73 µg/mL).

Consider `O=C1C2=C(C(=O)c3c1cnc1ccc(F)cc31)C1CCC2C1` (centres undefined), for which the pIC50 was below 4.19 in series [8]; below 4.19 in series [10]; 4.19 to 4.49 in series [14]; below 4.19 in [1]; 5.16 in series [17]; 5.10 to 5.40 in [18]. For the same molecule, the pIC50 in series [19] was below 4.19; in [21], below 4.19; in series [22], 6.62; in [23] it was 5.30. The remaining at 1 h, 5 µM in series [2] was found to be 64%; in [11] it was 72%; in [13], 100%; in [6] it was 100%. Besides, the remaining at 0.5 h, 5 µM was determined as 100% in series [3], 100% in [16], 92% in series [24] and 79% in [7]. In addition, the remaining at 0.25 h, 5 µM in [4] was determined as 100%; in [5], 92%; in series [15] it was 96%; in series [20] it was 100%. In addition, the CC50 at 24 h in series [12] was above 128 µM. The same molecule came in with an MIC90 in [17] of 57.3 µM (≈ 16.8 µg/mL).

In the case of `NNC(=O)c1ccncc1` [ISONIAZID], in series [17], the pIC50 is 6.96 and the MIC90 came out at 0.31 µM (≈ 0.0425 µg/mL). Moreover, the pIC50 in series [18] was above 6.60.
